Screens (PubChem)
A selection: hits, their analogues and other compounds. The true share with any hit is near 0.77%.
mIAP activ = mouse IAP activation; muIAP, CDP-Star luminescence, 30 min; active compounds read high; 1 = vehicle-only enzyme signal, 0 = enzyme-free wells; activation factor at 10 µM; 0.24% of 330,000 active;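 active = activation factor of at least 2 at 20 µM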
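System: Mouse IAP enzyme | Also added: CDP-Star substrate | Dosing: Compounds dispensed in DMSO | Schedule: 30 min enzyme-substrate-compound incubation at room temperature | Technique: Chemiluminescence readout | Control set: DMSO-only wells and no-enzyme negative control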
mIAP inh = mouse IAP inhibition; purified mouse IAP, CDP-Star luminescence, 30 min; inhibition, % at 10 µM; 0.2% of 330,000 active;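 active = inhibition of at least 40% at 10 µM in the primary screen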;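 note: plate controls were DMSO with enzyme for no effect and no enzyme wells for full effect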
bIAP inh = blocks bovine intestinal alkaline phosphatase activity | purified bovine IAP, CDP-star luminescence, 30 min | inhibition, % at 20 µM | 190,000 tested, under 10 active | AID 1019;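 active = over 50% inhibition of intestinal alkaline phosphatase at 20 µM in the single-dose screen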
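Assay system: bovine IAP enzyme; medium: DEA buffer 100 mM, pH 9.8, with MgCl2 1.0 mM, ZnCl2 0.02 mM; doses: 20 µM single dose; incubation: enzyme reaction for 30 min at room temperature; detection: CDP-star luminescence signal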
hIAP block = blocks human intestinal alkaline phosphatase; inhibition, % at 10 µM; 0.12% of 330,000 active; purified IAP, CDP-Star luminescence, 30 min;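 active = inhibition reaching a set limit with compound at 10 µM in the primary screen, cut at about 35% in these data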;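 note: plate controls were DMSO wells with enzyme for no effect and no-enzyme buffer wells for full effect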
Target sequence (P09923 whole entry, looked up): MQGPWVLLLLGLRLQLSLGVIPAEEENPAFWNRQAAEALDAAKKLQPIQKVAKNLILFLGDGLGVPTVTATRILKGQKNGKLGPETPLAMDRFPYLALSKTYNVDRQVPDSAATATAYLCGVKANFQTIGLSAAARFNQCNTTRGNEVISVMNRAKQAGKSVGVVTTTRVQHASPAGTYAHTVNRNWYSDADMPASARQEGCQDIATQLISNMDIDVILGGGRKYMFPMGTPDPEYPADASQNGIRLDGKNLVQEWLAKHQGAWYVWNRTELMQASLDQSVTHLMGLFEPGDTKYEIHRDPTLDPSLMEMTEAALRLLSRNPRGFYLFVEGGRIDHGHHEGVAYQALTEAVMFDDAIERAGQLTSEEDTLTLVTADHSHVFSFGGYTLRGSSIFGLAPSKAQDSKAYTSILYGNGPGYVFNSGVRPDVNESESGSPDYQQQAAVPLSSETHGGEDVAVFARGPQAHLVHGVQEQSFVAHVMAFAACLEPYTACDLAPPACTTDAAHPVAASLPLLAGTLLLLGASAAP
bIAP act = increases bovine intestinal alkaline phosphatase activity. purified bovine IAP, CDP-star luminescence, 30 min; active compounds read high; fold of DMSO-control signal, blank-subtracted. activation factor at 20 µM. 0.17% of 200,000 active. AID 1016;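 active = activation factor of 2 or more at 20 µM, a signal rise over negative controls twice the positive control's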
hIAP activ = human IAP activation; P09923; purified human IAP, CDP-Star luminescence, 30 min; active compounds read high; 1 = vehicle-only enzyme, 0 = enzyme-free background; activation factor at 10 µM; 0.16% of 330,000 active; AID 2524;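 active = activation factor of the enzyme at least 2-fold when tested at 20 µM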
mIAP inh confirm = mouse IAP inhibition confirmation | shares compounds with mIAP inh | purified mouse IAP, CDP-Star luminescence, 30 min | inhibition, % at 10 µM | 4.7% of 11,000 active;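 active = inhibition of at least 40% at 10 µM in either of the two replicates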;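 note: plate controls were DMSO wells with enzyme for no effect and buffer wells lacking enzyme for full effect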
Numbers without * were called inactive; nt = no result given.

SMILES | mIAP activ | mIAP inh | bIAP inh | hIAP block | bIAP act | hIAP activ | mIAP inh confirm
COc1ccc(NC(=O)Nc2ccc3c(c2)C(=O)N([C@H](C)CO)C[C@H](C)[C@@H](CN(C)S(=O)(=O)c2cccs2)O3)cc1 | 2.7* | -175 | nt | -4 | nt | 1 | -110
C=C1c2cccc(O)c2C(=O)C2C(=O)[C@]3(O)C(=O)C(C(N)=O)C(=O)[C@@H](N(C)C)[C@@H]3[C@@H](O)[C@H]12 (some centres not stated) | 0.51 | 49* | nt | 11 | nt | 0.89 | 48*
NS(=O)(=O)c1ccc(-c2ccc(/C=N/NC(=O)c3ccc([N+](=O)[O-])cc3)o2)cc1 | 0.58 | 42* | nt | -38 | nt | 1.4 | 45*
O=C1c2ccccc2C(O)(c2ccccc2)N1C1CC1 (configuration not stated) | 0.96 | 4 | nt | 8 | nt | 0.92 | nt
Cc1cccc(NC(=S)NC2CCCC2)c1 | 1.1 | -14 | -9 | -5 | 1.1 | 1.1 | nt
CN(c1cccc(NC(=O)Nc2cccc(Cl)c2)c1)S(C)(=O)=O | 3.7* | -273 | 7 | -13 | 0.9 | 1.1 | -147
COc1ccc(NC(=O)CCCCCn2nnc3ccccc3c2=O)cc1 | 1 | 0 | nt | 11 | nt | 0.89 | nt
O=C1NC(=Nc2ccc(O)cc2)S/C1=C\C=C\c1ccco1 | 0.31 | 69* | nt | 5 | nt | 0.95 | 88*
CC1N(C(=O)N2CCOCC2)CCN1S(=O)(=O)c1cccc(C(F)(F)F)c1 (configuration not stated) | 0.97 | 3 | nt | 19 | nt | 0.81 | nt
Nc1nc(-c2ccco2)c(-c2ccco2)s1 | 0.33 | 67* | 22 | 25 | 0.8 | 0.75 | 69*
C/C(=N\NC(=O)c1cc(O)cc(O)c1)c1ccc(NC(=O)Cc2ccccc2)cc1 | 0.49 | 50* | nt | -3 | nt | 1 | 57*
Cc1ccc(NC(=O)CSc2n[nH]c(-c3cccnc3)n2)cc1Cl | 0.93 | 7 | nt | 0 | nt | 1 | nt
O=C(Nc1nc(-c2ccco2)c(-c2ccco2)s1)C1CC(=O)N(c2ccc3c(c2)OCCO3)C1 (configuration not stated) | 0.46 | 54* | 5 | 9 | 0.9 | 0.91 | 69*
O=C(NCCCN1CCOCC1)C(=O)N/N=C/c1ccccc1Cl | 0.95 | 5 | nt | 14 | nt | 0.86 | nt
Cn1c(=O)c2c(nc(NC3CCCCC3)n2CC(=O)C23CC4CC(CC(C4)C2)C3)n(C)c1=O | 2* | -100 | -1 | -23 | 1 | 1.2 | -465
CSc1nc(-c2ccco2)nn1S(=O)(=O)c1ccccc1 | 0.99 | 1 | 9 | 9 | 0.9 | 0.91 | nt
CC(=O)NN1C(=O)/C(=C\c2ccccc2)SC1=S | 1 | -3 | 4 | 7 | 1 | 0.93 | nt
NS(=O)(=O)c1cc(C(=O)N=Nc2c(O)[nH]c3ccccc23)ccc1Cl | 0.54 | 46* | nt | 14 | nt | 0.86 | 48*
COC(=O)c1cc(O)cc(OC)c1Oc1cc(C)cc(O)c1C(=O)O | 0.47 | 53* | nt | 5 | nt | 0.95 | 67*
CCOc1ccc(-c2nc[nH]c2[N+](=O)[O-])cc1 | 0.95 | 5 | -3 | 4 | 1 | 0.96 | nt
O=C(/C=C/c1ccco1)NC(=S)Nc1cccc(C(=O)O)c1 | 0.52 | 48* | nt | 17 | nt | 0.83 | 63*
O=C(N/N=C/c1ccc([N+](=O)[O-])o1)c1ccncc1 | 0.57 | 43* | nt | -14 | nt | 1.1 | 48*
CCN(c1ccc(NC(=O)CSCc2c(C)noc2C)cc1)C(C)C | 1 | -4 | nt | 12 | nt | 0.88 | nt
O=c1oc(-c2cccs2)nc2sc3c(c12)CCC3 | 1 | 0 | 3 | -16 | 1 | 1.2 | nt
CCc1ccccc1NC(=S)N(CCCN1CCOCC1)Cc1cccs1 | 0.97 | 3 | -10 | 0 | 1.1 | 1 | nt
SMILES | mIAP activ | mIAP inh | bIAP inh | hIAP block | bIAP act | hIAP activ | mIAP inh confirm
CCn1c(SCC(=O)Nc2ccc(OC)c(S(=O)(=O)N3CCCCC3)c2)nnc1C1CC1 | 1.1 | -7 | nt | 4 | nt | 0.96 | nt
c1coc(C2Nc3cccc4cccc(c34)N2)c1 | 0.48 | 52* | 31 | -3 | 0.7 | 1 | 69*
Cc1cccc(C(=O)N[C@H](C(=O)NCCc2ccc(S(N)(=O)=O)cc2)C(C)C)c1 | 0.89 | 11 | nt | 7 | nt | 0.93 | nt
S=c1[nH]nc(COc2ccccc2)n1/N=C/C=C/c1ccco1 | 0.49 | 51* | nt | 0 | nt | 1 | 58*
C=CCc1cccc2cc(C(=O)NNC(=O)CC#N)c(=O)oc12 | 0.55 | 45* | nt | -5 | nt | 1 | 55*
Cc1cc(C)cc(NC(=O)C2CCN(S(=O)(=O)c3ccc4c(c3)NC(=O)C(C)S4)CC2)c1 (configuration not stated) | 2.5* | -145 | nt | -44 | nt | 1.4 | -96
O=C(/C=C/c1ccc(O)c(O)c1)OC(Cc1ccc(O)c(O)c1)C(=O)O (configuration not stated) | 0.23 | 77* | nt | 31 | nt | 0.69 | 78*
Cc1ccc(S(=O)(=O)Nc2cccc(C(=O)NCCCn3ccnc3)c2)cc1F | 1 | -4 | nt | -4 | nt | 1 | nt
CC(=O)NN1C(=O)/C(=C\c2ccc(Br)o2)SC1=S | 0.4 | 60* | 8 | 3 | 0.9 | 0.97 | 74*
O=C1NC(=Nc2ccc(O)cc2)S/C1=C/c1ccco1 | 0.43 | 57* | 4 | 6 | 1 | 0.94 | 77*
COc1ccc(NC(=O)NN2CCN(C)CC2)cc1OC | 1 | -4 | nt | -14 | nt | 1.1 | nt
CN(CC(=O)Nc1ccc(Cl)c(C(F)(F)F)c1)C(=O)C1CCCO1 (configuration not stated) | 1.1 | -12 | nt | -18 | nt | 1.2 | nt
O=C(NNC(=O)c1ccc(O)cc1O)c1ccc(-c2ccccc2)cc1 | 0.57 | 43* | nt | -42 | nt | 1.4 | 40*
O=c1c2c3c(sc2[nH]c(=S)n1Cc1ccco1)CCC3 | 0.41 | 59* | nt | 1 | nt | 0.99 | 64*
CC(c1ccccc1)N1CCn2c(nc3cc(NC(=O)c4cccs4)ccc32)C1 (configuration not stated) | 0.98 | 2 | -14 | 9 | 1.1 | 0.91 | nt
COc1cc(/C=N/NC(=O)c2cc(O)cc(O)c2)ccc1OC(=O)c1ccccc1 | 0.5 | 50* | nt | 6 | nt | 0.94 | 57*
O=C(/C=C\c1ccco1)NC(=S)Nc1ccccc1O | 0.41 | 59* | nt | -12 | nt | 1.1 | 72*
